Experimental data reported in ChEMBL document CHEMBL4321831, “Vaccine Adjuvants Derivatized from Momordica Saponins I and II” (J Med Chem, 2019).
Calls of active or inactive are those of the source. The calls are words filed in the database; no cut-off is given here.

Columns and labels:
[1] = Acute toxicity in BALB/c mouse assessed as mouse survival at 100 to 200 ug, sc measured after 5 days; assay type: organism-based; details: in vivo
In short: (§1)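 Female BALB/c mice, 10 weeks old, 5 per group, given a single subcutaneous injection in the neck of adjuvant in 0.1 mL PBS at doses from 100 to 5000 μg, with untreated controls. Survival was counted 5 days after injection. Surviving mice were checked through day 7 for fur condition, behaviour, lethargy and lesion formation.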

Mus musculus [2] = test: Immuno-adjuvant activity in recombinant Porphyromonas gingivalis HagB-immunized BALB/c mouse assessed as potentiation of antibody response to rHagB by measuring increase in serum anti-rHagB IgG1 activity at 100 ug, sc administered immediately and on day 14, 28 and measured at week 2 to 4 by ELISA; assay type: functional, organism-based
Mus musculus [3] = test: Immuno-adjuvant activity in OVA-immunized BALB/c mouse assessed as potentiation of antibody response to OVA by measuring increase in serum anti-OVA IgG1 activity at 100 ug, sc administered immediately and on day 14, 28 and measured at week 6 by ELISA; assay type: functional, organism-based
In short: (§2)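 Female BALB/c mice (8–10 weeks, six per group) got sc OVA (20 μg) plus adjuvant (100 μg) on days 0, 14 and 28. Tail-vein serum was taken before each dose and 2 weeks after the last. ELISA plates were coated with OVA (0.1 μg/mL) in borate-buffered saline, pH 8.2. Serial 2-fold serum dilutions were run in duplicate, detected with HRP anti-mouse IgG/IgG1/IgG2a and o-phenylenediamine, and read at 490 nm.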

Mus musculus [4] = test: Immuno-adjuvant activity in OVA-immunized BALB/c mouse assessed as potentiation of antibody response to OVA by measuring serum anti-OVA IgG1 level at 100 ug, sc administered immediately and on day 14, 28 and measured at week 6 by ELISA (reference value: 113 +/- 37 ug/ml); assay type: functional; in short: as §2
Mus musculus [5] = test: Immuno-adjuvant activity in OVA-immunized BALB/c mouse assessed as potentiation of antibody response to OVA by measuring serum anti-OVA IgG2a level at 100 ug, sc administered immediately and on day 14, 28 and measured at week 6 by ELISA (reference value: 0.1 ug/ml); assay type: functional; in short: as §2
Mus musculus [6] = test: Immuno-adjuvant activity in OVA-immunized BALB/c mouse assessed as potentiation of antibody response to OVA by measuring increase in serum anti-OVA IgG activity at 100 ug, sc administered immediately and on day 14, 28 and measured at week 2 to 6 by ELISA; assay type: functional, organism-based; in short: as §2
Mus musculus [7] = test: Immuno-adjuvant activity in OVA-immunized BALB/c mouse assessed as potentiation of antibody response to OVA by measuring ratio of serum anti-OVA IgG2a to serum anti-OVA IG1 level at 100 ug, sc administered immediately and on day 14, 28 and measured at week 6 by ELISA; assay type: functional
[8] = Toxicity in OVA-immunized BALB/c mouse assessed as changes in body weight at 100 ug, sc administered immediately and on day 14, 28 and measured at week 6; assay type: organism-based; details: in vivo
In short: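 Female BALB/c mice (8–10 weeks, six per group) received sc OVA (20 μg) with adjuvant (100 μg) on days 0, 14 and 28. Body weight was recorded before each immunization and 2 weeks after the final one.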

Mus musculus [9] = test: Immuno-adjuvant activity in recombinant Porphyromonas gingivalis HagB-immunized BALB/c mouse assessed as potentiation of antibody response to rHagB by measuring increase in serum anti-rHagB IgG2a activity at 100 ug, sc administered immediately and on day 14, 28 and measured at week 2 to 6 by ELISA; assay type: functional, organism-based
[10] = Acute toxicity in BALB/c mouse assessed as mouse survival at 5000 ug, sc measured after 5 days; assay type: organism-based; details: in vivo; in short: as §1
[11] = Acute toxicity in BALB/c mouse assessed as lethargy at 100 to 2000 ug, sc measured at day 7 post injection; assay type: organism-based; details: in vivo; in short: as §1
[12] = Acute toxicity in BALB/c mouse assessed as lesion formation at 100 to 2000 ug, sc measured at day 7 post injection; assay type: organism-based; details: in vivo; in short: as §1
Mus musculus [13] = test: Immuno-adjuvant activity in OVA-immunized BALB/c mouse assessed as potentiation of antibody response to OVA by measuring increase in serum anti-OVA IgG1 activity at 100 ug, sc administered immediately and on day 14, 28 and measured at week 2 to 4 by ELISA; assay type: functional, organism-based; in short: as §2
Mus musculus [14] = test: Immuno-adjuvant activity in OVA-immunized BALB/c mouse assessed as potentiation of antibody response to OVA by measuring serum anti-OVA IgG2a activity at 100 ug, sc administered immediately and on day 14, 28 and measured at week 2 by ELISA; assay type: functional, organism-based; in short: as §2
Mus musculus [15] = test: Immuno-adjuvant activity in OVA-immunized BALB/c mouse assessed as potentiation of antibody response to OVA by measuring increase in serum anti-OVA IgG2a activity at 100 ug, sc administered immediately and on day 14, 28 and measured at week 4 to 6 by ELISA; assay type: functional, organism-based; in short: as §2
Mus musculus [16] = test: Immuno-adjuvant activity in recombinant Porphyromonas gingivalis HagB-immunized BALB/c mouse assessed as potentiation of antibody response to rHagB by measuring serum anti-rHagB IgG1 activity at 100 ug, sc administered immediately and on day 14, 28 and measured at week 6 by ELISA; assay type: functional, organism-based
Mus musculus [17] = test: Immuno-adjuvant activity in recombinant Porphyromonas gingivalis HagB-immunized BALB/c mouse assessed as potentiation of antibody response to rHagB by measuring increase in serum anti-rHagB IgG activity at 100 ug, sc administered immediately and on day 14, 28 and measured at week 2 to 4 by ELISA; assay type: functional, organism-based
Mus musculus [18] = test: Immuno-adjuvant activity in recombinant Porphyromonas gingivalis HagB-immunized BALB/c mouse assessed as potentiation of antibody response to rHagB by measuring increase in serum anti-rHagB IgG activity at 100 ug, sc administered immediately and on day 14, 28 and measured at week 6 by ELISA; assay type: functional, organism-based
[19] = Acute toxicity in BALB/c mouse assessed as normal animal behaviour with healthy fur at 100 to 2000 ug, sc measured at day 5 post injection; assay type: organism-based; details: in vivo; in short: as §1
[20] = Acute toxicity in BALB/c mouse assessed as mouse survival at 100 to 2000 ug, sc measured after 5 days; assay type: organism-based; details: in vivo; in short: as §1

| Compound | survival at 120 h [1] | Activity (Mus musculus [2]) | Activity (Mus musculus [3]) | Activity (Mus musculus [4]) | Activity (Mus musculus [5]) | Activity (Mus musculus [6]) | Ratio (Mus musculus [7]) | Activity [8] | Activity (Mus musculus [9]) | survival at 120 h [10] | Activity [11] | Activity [12] | Activity (Mus musculus [13]) | Activity (Mus musculus [14]) | Activity (Mus musculus [15]) | Activity (Mus musculus [16]) | Activity (Mus musculus [17]) | Activity (Mus musculus [18]) | Activity [19] | survival at 120 h [20] |
| --- | --- | --- | --- | --- | --- | --- | --- | --- | --- | --- | --- | --- | --- | --- | --- | --- | --- | --- | --- | --- |
| CC1(C)CC[C@]2(C(=O)O[C@@H]3O[C@H](CO)[C@@H](O)[C@H](O[C@@H]4O[C@H](CO)[C@@H](O)[C@H](O[C@@H]5O[C@H](CO)[C@@H](O)[C@H](O[C@@H]6O[C@H](CO)[C@@H](O)[C@H](O[C@@H]7O[C@H](CO)[C@@H](O)[C@H](O)[C@H]7O)[C@H]6O)[C@H]5O)[C@H]4O)[C@H]3O)[C@H](O)C[C@]3(C)C(=CC[C@@H]4[C@@]5(C)CC[C@H](O[C@@H]6O[C@H](CO)[C@@H](O)[C@H](O[C@@H]7O[C@H](CO)[C@@H](O)[C@H](O[C@@H]8O[C@H](CO)[C@@H](O)[C@H](O)[C@H]8O)[C@H]7O)[C@H]6O)[C@@](C)(C=O)[C@@H]5CC[C@]43C)[C@H]2C1 | 0% | – | – | – | – | – | – | – | – | – | – | – | – | – | – | – | – | – | – | – |
| CCCCCCCCCCCCNC(=O)[C@H]1O[C@@H](O[C@H]2CC[C@]3(C)[C@H]4CC=C5[C@H]6CC(C)(C)CC[C@]6(C(=O)O[C@@H]6O[C@H](C)[C@H](O)[C@H](O)[C@H]6O[C@@H]6O[C@@H](C)[C@H](O[C@@H]7OC[C@@H](O)[C@H](O)[C@H]7O)[C@@H](O[C@@H]7O[C@H](CO)[C@@H](O)[C@H](O[C@@H]8OC[C@@H](O)[C@H](O)[C@H]8O)[C@H]7O)[C@H]6O)CC[C@@]5(C)[C@]4(C)CC[C@H]3[C@]2(C)C=O)[C@H](O[C@@H]2O[C@H](CO)[C@H](O)[C@H](O)[C@H]2O)[C@@H](O[C@@H]2O[C@@H](C)[C@H](O)[C@@H](O)[C@H]2O)[C@@H]1O | – | Active | Active | 713 µg/mL | 208 µg/mL | Active | 0.312 | Non-Toxic | Active | 0% | Non-Toxic | Non-Toxic | Active | inactive | Active | inactive | Active | Active | Non-Toxic | 100% |
